Each structure is given as a SMILES string.

Details in all cases: stereoisomer not certain
In experiment [1] the target is T1, Or1m1 (Mus musculus) (UniProt Q8VFM9).
T1 sequence (whole entry): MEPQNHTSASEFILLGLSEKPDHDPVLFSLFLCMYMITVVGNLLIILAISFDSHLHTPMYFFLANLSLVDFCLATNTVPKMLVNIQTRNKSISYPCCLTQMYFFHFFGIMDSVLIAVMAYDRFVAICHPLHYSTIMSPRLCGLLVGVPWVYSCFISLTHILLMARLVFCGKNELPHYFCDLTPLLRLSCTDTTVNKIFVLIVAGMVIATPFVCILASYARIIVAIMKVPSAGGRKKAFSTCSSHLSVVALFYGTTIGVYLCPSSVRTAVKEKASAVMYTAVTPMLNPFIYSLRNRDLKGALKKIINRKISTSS
Summed up: (§1)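 Values were gathered from published papers (main text and supplementary material), with extra details requested from the original authors when needed, and checked for typos and inconsistencies. Each receptor–molecule pair is called responsive (active) if the original authors judged the measured signal statistically different from baseline, and non-responsive (inactive) otherwise. Assay methods varied by source, often transient mammalian cell-line luciferase assays. Recorded details include cell line, G-protein, co-transfected protein and tags.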

Experiment [2] deals with T2, Or5ar1 (Mus musculus) (UniProt Q8VGS3).
T2 sequence (whole entry): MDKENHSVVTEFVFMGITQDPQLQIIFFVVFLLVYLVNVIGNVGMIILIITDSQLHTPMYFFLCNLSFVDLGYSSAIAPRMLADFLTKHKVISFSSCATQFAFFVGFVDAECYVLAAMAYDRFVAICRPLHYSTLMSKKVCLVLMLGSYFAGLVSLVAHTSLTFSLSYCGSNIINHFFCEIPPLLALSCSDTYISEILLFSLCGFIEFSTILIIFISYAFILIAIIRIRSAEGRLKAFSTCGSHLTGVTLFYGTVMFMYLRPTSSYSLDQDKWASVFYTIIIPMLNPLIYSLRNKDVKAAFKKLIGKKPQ
Summed up: as §1

In experiment [3] the target is T3, UniProt A2ATE5.
T3 sequence (whole entry): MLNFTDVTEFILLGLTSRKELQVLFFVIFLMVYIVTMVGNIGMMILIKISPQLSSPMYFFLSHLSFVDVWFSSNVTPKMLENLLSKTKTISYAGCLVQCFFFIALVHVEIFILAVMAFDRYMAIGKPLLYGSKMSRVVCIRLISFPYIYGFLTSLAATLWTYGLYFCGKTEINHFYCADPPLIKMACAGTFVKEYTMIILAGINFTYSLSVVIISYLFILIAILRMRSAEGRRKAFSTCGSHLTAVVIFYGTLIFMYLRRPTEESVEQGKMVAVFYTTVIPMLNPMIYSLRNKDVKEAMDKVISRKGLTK
In a few lines: as §1

For experiment [4], the target named is T4, UniProt A2AVB0.
T4 sequence (whole entry): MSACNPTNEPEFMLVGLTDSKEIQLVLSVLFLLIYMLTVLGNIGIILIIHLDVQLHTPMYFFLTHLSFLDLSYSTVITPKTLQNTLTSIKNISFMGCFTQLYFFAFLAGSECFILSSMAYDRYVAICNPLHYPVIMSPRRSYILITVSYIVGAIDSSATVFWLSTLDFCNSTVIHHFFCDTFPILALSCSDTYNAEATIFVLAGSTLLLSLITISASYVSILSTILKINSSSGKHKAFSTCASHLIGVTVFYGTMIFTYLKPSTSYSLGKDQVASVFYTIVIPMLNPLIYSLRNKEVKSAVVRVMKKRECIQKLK
In a few lines:
as §1

Experiment [5] has as its target T5, Or2c1 (Mus musculus) (UniProt P23275).
T5 sequence (whole entry): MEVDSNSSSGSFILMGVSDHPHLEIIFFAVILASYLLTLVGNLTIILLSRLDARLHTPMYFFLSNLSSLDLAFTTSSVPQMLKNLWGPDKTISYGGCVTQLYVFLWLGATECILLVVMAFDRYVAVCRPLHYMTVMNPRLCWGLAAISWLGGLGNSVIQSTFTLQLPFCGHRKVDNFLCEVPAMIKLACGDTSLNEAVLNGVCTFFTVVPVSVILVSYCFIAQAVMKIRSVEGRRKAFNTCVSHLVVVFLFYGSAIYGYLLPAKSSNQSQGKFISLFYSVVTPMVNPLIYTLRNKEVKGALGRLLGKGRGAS
In a few lines: as §1

Experiment [6] deals with T6, Or5p80 (Mus musculus) (UniProt Q8VG42).
T6 sequence (whole entry): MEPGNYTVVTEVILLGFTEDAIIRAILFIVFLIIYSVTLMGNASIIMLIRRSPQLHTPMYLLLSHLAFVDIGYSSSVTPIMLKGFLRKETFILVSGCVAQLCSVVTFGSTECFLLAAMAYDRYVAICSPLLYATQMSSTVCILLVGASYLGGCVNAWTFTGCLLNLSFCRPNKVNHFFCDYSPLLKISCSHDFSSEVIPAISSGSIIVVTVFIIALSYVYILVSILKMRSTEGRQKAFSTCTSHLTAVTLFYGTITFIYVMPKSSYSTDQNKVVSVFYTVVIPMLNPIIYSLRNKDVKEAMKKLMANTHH
Summed up: as §1

For experiment [7], the target named is T7, Or7a40 (Mus musculus) (UniProt Q9JHB2).
T7 sequence (whole entry): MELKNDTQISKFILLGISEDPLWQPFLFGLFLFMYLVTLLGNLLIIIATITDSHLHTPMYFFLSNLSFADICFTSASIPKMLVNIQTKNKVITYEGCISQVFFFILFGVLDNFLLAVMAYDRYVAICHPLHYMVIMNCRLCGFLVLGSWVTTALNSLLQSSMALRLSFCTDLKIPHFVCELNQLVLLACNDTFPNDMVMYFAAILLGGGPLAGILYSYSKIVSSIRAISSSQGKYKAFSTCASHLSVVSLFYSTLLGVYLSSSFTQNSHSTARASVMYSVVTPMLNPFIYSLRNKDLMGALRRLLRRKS
In a few lines: as §1

Experiment [8] concerns the target T8, UniProt A2AVB5.
T8 sequence (whole entry): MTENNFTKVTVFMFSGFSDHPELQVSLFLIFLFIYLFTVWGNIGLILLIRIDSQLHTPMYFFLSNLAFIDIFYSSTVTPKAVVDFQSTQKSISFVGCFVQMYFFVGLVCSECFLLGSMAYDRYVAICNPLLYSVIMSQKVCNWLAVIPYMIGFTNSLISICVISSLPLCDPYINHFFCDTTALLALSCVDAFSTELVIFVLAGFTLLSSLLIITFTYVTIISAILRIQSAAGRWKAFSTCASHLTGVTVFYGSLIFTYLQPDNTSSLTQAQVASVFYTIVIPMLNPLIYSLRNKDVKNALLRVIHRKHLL
Summed up:
as §1

Experiment [9] deals with OR9G9 (Homo sapiens) (UniProt P0C7N8). In a few lines:
as §1

The target of experiment [10] is OR9I1 (Homo sapiens) (UniProt Q8NGQ6). Summed up: as §1
Sequence of OR9I1 (Homo sapiens) (Q8NGQ6 whole entry): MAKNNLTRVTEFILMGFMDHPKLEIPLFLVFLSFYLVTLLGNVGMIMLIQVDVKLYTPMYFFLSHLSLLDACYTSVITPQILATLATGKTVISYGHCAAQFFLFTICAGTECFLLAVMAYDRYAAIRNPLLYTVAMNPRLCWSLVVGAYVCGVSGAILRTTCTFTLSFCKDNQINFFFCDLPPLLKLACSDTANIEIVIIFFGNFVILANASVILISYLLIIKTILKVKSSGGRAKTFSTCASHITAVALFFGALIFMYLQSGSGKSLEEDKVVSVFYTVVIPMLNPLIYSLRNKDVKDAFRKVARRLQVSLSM
In experiment [11] the target is OR9K2 (Homo sapiens) (UniProt Q8NGE7). In a few lines:
as §1

For experiment [12], the target named is OR9Q1 (Homo sapiens) (UniProt Q8NGQ5). In a few lines: as §1
Sequence of OR9Q1 (Homo sapiens) (Q8NGQ5 whole entry): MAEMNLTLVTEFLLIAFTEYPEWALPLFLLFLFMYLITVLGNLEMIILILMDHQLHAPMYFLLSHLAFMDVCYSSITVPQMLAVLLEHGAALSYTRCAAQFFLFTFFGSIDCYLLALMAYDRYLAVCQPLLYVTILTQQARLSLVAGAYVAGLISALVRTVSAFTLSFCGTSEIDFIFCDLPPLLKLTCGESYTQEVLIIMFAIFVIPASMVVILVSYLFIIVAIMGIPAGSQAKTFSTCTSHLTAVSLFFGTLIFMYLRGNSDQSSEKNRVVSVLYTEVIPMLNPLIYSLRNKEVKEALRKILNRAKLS
Experiment [13] has as its target OR9Q2 (Homo sapiens) (UniProt Q8NGE9). In a few lines:
as §1

In experiment [14] the target is Or5an6 (Mus musculus) (UniProt Q8VFV4). In a few lines: as §1
Sequence of Or5an6 (Mus musculus) (Q8VFV4 whole entry): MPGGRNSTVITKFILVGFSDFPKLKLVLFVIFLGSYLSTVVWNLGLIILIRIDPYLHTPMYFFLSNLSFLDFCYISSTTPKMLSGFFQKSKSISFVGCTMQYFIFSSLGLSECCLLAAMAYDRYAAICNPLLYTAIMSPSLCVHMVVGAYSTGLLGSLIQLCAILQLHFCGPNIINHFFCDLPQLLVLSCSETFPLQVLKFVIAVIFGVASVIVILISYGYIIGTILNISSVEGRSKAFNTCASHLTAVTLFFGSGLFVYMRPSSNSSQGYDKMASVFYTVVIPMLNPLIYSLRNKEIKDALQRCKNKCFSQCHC
In experiment [15] the target is Olr226 (Rattus norvegicus) (UniProt P23270). In a few lines: as §1
Sequence of Olr226 (Rattus norvegicus) (P23270 whole entry): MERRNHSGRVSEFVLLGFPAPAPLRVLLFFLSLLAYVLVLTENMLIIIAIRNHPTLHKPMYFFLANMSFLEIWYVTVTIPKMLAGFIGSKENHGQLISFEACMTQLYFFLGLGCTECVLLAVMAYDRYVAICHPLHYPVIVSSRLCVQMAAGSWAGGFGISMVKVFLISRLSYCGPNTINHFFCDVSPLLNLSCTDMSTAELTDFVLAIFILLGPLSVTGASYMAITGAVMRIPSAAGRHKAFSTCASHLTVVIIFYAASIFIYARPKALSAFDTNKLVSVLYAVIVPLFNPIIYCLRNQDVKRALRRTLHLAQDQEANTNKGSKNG
Experiment [16] deals with OR9G9. In a few lines:
as §1

The subject of experiment [17] is OR9K2 R207H. Summed up: as §1
The test system of experiment [18] is OR9Q1 A83T. In a few lines: as §1
Sequence of OR9Q1 A83T (as listed by the source, stated change not applied): as the sequence (Q8NGQ5 whole entry) above, with A83T counted along it
For experiment [19], the system named is OR9Q2 C179R. Summed up:
as §1

Sequence of OR9K2 (Homo sapiens) (Q8NGE7 whole entry): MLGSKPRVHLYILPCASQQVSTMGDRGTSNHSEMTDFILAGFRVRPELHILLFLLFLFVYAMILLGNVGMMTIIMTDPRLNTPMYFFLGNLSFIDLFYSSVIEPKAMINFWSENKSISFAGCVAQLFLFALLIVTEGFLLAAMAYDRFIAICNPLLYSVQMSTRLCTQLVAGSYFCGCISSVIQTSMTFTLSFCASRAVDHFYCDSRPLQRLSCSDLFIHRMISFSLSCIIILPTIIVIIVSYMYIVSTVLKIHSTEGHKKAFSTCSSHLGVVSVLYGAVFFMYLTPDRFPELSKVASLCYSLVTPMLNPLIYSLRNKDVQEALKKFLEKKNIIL
Sequence of OR9Q2 (Homo sapiens) (Q8NGE9 whole entry): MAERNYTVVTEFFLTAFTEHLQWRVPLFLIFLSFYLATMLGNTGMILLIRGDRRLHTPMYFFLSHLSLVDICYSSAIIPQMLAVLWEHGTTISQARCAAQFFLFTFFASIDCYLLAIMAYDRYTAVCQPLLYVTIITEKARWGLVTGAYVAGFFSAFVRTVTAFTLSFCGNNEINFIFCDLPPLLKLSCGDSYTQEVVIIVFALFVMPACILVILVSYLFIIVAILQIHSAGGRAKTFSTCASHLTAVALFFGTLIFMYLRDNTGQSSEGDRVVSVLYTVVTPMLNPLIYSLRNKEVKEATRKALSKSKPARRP
Sequence of OR9Q2 C179R (as listed by the source, stated change not applied): as the sequence (Q8NGE9 whole entry) above, with C179R counted along it
Sequence of OR9G9 (as listed by the source): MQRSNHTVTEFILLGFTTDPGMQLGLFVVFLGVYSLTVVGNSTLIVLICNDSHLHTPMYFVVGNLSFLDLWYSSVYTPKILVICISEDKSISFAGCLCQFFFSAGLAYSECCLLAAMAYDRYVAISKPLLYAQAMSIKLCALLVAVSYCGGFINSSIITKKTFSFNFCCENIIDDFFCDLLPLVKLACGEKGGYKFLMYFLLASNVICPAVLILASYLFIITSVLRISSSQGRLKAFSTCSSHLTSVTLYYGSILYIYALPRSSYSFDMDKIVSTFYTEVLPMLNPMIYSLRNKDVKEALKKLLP
Sequence of OR9K2 R207H (as listed by the source, stated change not applied): as the sequence (Q8NGE7 whole entry) above, with R207H counted along it
Sequence of OR9G9 (Homo sapiens) (P0C7N8 whole entry): as the sequence (as listed by the source) above, with G193C counted along it

In the case of `C=C(C)C1CC=C(C=O)CC1` (configuration not stated), the “odorant receptor agonist call” value in experiment [1], in [2], in experiment [3] and in [4] was “inactive” each time.
Regarding `O=c1cc(O)c2ccccc2o1`, the “odorant receptor agonist call” value in experiment [1], in [5], in experiment [2], in [6], in [7] and in [3] was “inactive” in each case. For the same molecule, the “odorant receptor agonist call” value in experiment [4] and in [8] was “inactive” throughout.
In the case of `Cc1c([N+](=O)[O-])c(C)c([N+](=O)[O-])c(C(C)(C)C)c1[N+](=O)[O-]`, the “odorant receptor agonist call” value in [9], in [10], in experiment [11], in experiment [12] and in [13] was “inactive” each time. For the same molecule, the “odorant receptor agonist call” value in [14] was “active”.
`CCC1CCC(=O)O1` (configuration not stated): the “odorant receptor agonist call” value in experiment [5], in experiment [2], in experiment [6], in experiment [7] and in experiment [8] was “inactive” throughout.
Consider `CC(C=O)Cc1ccc2c(c1)OCO2` (configuration not stated), for which the “odorant receptor agonist call” value in experiment [15], in experiment [1], in [2], in experiment [3] and in experiment [4] was “inactive” each time.
Take `C=CCc1ccccc1`: the “odorant receptor agonist call” value in [5] was “active”. In addition, the “odorant receptor agonist call” value in [2], in experiment [6], in experiment [7] and in [8] was “inactive” each time.
Turning to `O=Cc1ccccc1`, the “odorant receptor agonist call” value in [1], in experiment [2], in experiment [3] and in experiment [4] was “inactive” each time.
As for `O=Cc1ccc2c(c1)OCO2`, the “odorant receptor agonist call” value in experiment [1], in experiment [2], in [3] and in experiment [4] was “inactive” each time.
In the case of `CSSC`, the “odorant receptor agonist call” value in experiment [1], in [2], in experiment [3] and in experiment [4] was “inactive” in each case.
As to `COc1ccc(C=O)cc1`, the “odorant receptor agonist call” value in experiment [1], in experiment [2], in [3] and in experiment [4] was “inactive” each time.
For `Oc1ccccc1Br`, the “odorant receptor agonist call” value in [1], in experiment [2], in experiment [3] and in experiment [4] was “inactive” each time.
Turning to `CCCCCCC(Br)C(=O)O` (configuration not stated), the “odorant receptor agonist call” value in [1], in [2], in experiment [3] and in [4] was “inactive” each time.
Turning to `CCCCC(Br)C(=O)O` (configuration not stated), the “odorant receptor agonist call” value in experiment [1], in experiment [2], in experiment [3] and in experiment [4] was “inactive” each time.
With `CC(=O)c1cc(C(C)(C)C)cc2c1CCC2(C)C`, the “odorant receptor agonist call” value in experiment [14] was “active”.
`Cc1ccc(OC(=O)Cc2ccccc2)cc1`: the “odorant receptor agonist call” value in experiment [1], in experiment [2], in experiment [3] and in experiment [4] was “inactive” in each case.
For `C=CCOC(=O)Cc1ccccc1`, the “odorant receptor agonist call” value in [16], in [10], in experiment [11], in [17], in experiment [12] and in experiment [18] was “inactive” each time. Besides, the “odorant receptor agonist call” value in experiment [13], in experiment [19], in experiment [1], in [2], in experiment [6] and in [7] was “inactive” each time. Besides, the “odorant receptor agonist call” value in [3], in [4] and in [8] was “inactive” each time. Moreover, the “odorant receptor agonist call” value in experiment [5] is “active”.

For the origin of these results see the M2OR odorant receptor database.
